ChEMBL document CHEMBL2390871, “Exploring the anticancer potential of pyrazolo[1,2-a]benzo[1,2,3,4]tetrazin-3-one derivatives: the effect on apoptosis induction, cell cycle and proliferation” (Eur J Med Chem, 2013)
Calls of active or inactive are those of the source. The rule behind the calls is not given here.

Experiments:
HeLa [1] = test: Cell cycle arrest in human HeLa cells assessed as accumulation at S phase at 50 uM after 72 hrs by propidium iodide staining-based FACS analysis; assay type: functional
Procedure, shortened: (§1)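 HeLa cells (1 × 10⁶) exposed 72 h to 5, 10, 25 or 50 µM of each compound. Cells were washed, trypsinized, fixed in chilled 70% ethanol on ice for more than 2 h, and stained with propidium iodide for 15 min at 37 °C in the dark. Cell-cycle phase distribution was read by flow cytometry against untreated control cells.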

HeLa [2] = test: Cell cycle arrest in human HeLa cells assessed as accumulation at sub-G0/G1 phase at 50 uM after 72 hrs by propidium iodide staining-based FACS analysis; assay type: functional; procedure, shortened: as §1
HeLa [3] = test: Induction of mitochondrial membrane depolarization in human HeLa cells after overnight incubation by FACS analysis; assay type: functional, cell-based
Procedure, shortened: (§2)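 HeLa cells (175,000/well) were incubated overnight with serial drug concentrations. They were washed with PBS, incubated 30 min at 37 °C in Krebs Ringer buffered saline, detached, and collected in buffer with 1% FCS. At least 2 × 10⁴ cells were analysed by flow cytometry, with the TMRM signal read on FL2. Depolarization was gated on cells treated overnight with staurosporine as positive control, and the untreated-cell signal was subtracted. Triplicates, replicated twice.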

T47D = test: Cytotoxicity against human T47D cells assessed as growth at 10 uM after 48 hrs by sulforhodamine B assay; assay type: functional; settings: read-out: Activity
Procedure, shortened: (§3)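 NCI-60 one-dose screen at 10 µM. Cells in RPMI 1640 with 5% FBS and 2 mM L-glutamine were plated at 5000–40,000/well and preincubated 24 h. Drug was then applied for 48 h at 37 °C, 5% CO₂. Adherent cells were fixed with cold TCA (10% final) and stained with SRB. Growth % is relative to the no-drug control and the time-zero cell number; negative values indicate lethality.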

PC-3 = test: Cytotoxicity against human PC3 cells assessed as growth at 10 uM after 48 hrs by sulforhodamine B assay; assay type: functional; settings: PC-3, 48 h, read-out: Activity; procedure, shortened: as §3
UO-31 = test: Cytotoxicity against human UO31 cells assessed as growth at 10 uM after 48 hrs by sulforhodamine B assay; assay type: functional; settings: UO-31, 48 h, read-out: Activity; procedure, shortened: as §3
SK-MEL-2 = test: Cytotoxicity against human SK-MEL-2 cells assessed as growth at 10 uM after 48 hrs by sulforhodamine B assay; assay type: functional; settings: SK-MEL-2, 48 h, read-out: Activity; procedure, shortened: as §3
SNB-75 = test: Cytotoxicity against human SNB75 cells assessed as growth at 10 uM after 48 hrs by sulforhodamine B assay; assay type: functional; settings: SNB-75, 48 h, read-out: Activity; procedure, shortened: as §3
SW-620 = test: Cytotoxicity against human SW620 cells assessed as growth at 10 uM after 48 hrs by sulforhodamine B assay; assay type: functional; settings: SW-620, 48 h, read-out: Activity; procedure, shortened: as §3
COLO 205 = test: Cytotoxicity against human COLO205 cells assessed as growth at 10 uM after 48 hrs by sulforhodamine B assay; assay type: functional; settings: COLO 205, 48 h, read-out: Activity; procedure, shortened: as §3
NCI-H522 = test: Cytotoxicity against human NCI-H522 cells assessed as growth at 10 uM after 48 hrs by sulforhodamine B assay; assay type: functional; settings: NCI-H522, 48 h, read-out: Activity; procedure, shortened: as §3
HOP-92 = test: Cytotoxicity against human HOP92 cells assessed as growth at 10 uM after 48 hrs by sulforhodamine B assay; assay type: functional; settings: HOP-92, 48 h, read-out: Activity; procedure, shortened: as §3
MOLT-4 = test: Cytotoxicity against human MOLT4 cells assessed as growth at 10 uM after 48 hrs by sulforhodamine B assay; assay type: functional; settings: MOLT-4, 48 h, read-out: Activity; procedure, shortened: as §3
[4] = Cytotoxicity against human LAN5 cells after overnight incubation by MTT assay; assay type: functional, cell-based; settings: LA-N-5
Procedure, shortened: (§4)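 MTT (5 mg/ml) was added for 3 h at 37 °C, formazan dissolved in DMSO, and absorbance read at 540 nm. Viability is relative to untreated cells (100%), fitted to a four-parameter Hill equation. IC50 is 50% formazan formation versus drug-free control. Triplicates, at least three independent experiments.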

CCRF-CEM = test: Cytotoxicity against human CCRF-CEM cells assessed as growth at 10 uM after 48 hrs by sulforhodamine B assay; assay type: functional; settings: read-out: Activity; procedure, shortened: as §3
[5] = Cytotoxicity against human 16HBE cells after overnight incubation by MTT assay; assay type: functional, cell-based; settings: 16HBE14o-; procedure, shortened: as §4
MCF7 = test: Cytotoxicity against human MCF7 cells after overnight incubation by MTT assay; assay type: functional, cell-based; procedure, shortened: as §4
Caco-2 = test: Cytotoxicity against human Caco2 cells after overnight incubation by MTT assay; assay type: functional, cell-based; procedure, shortened: as §4
HeLa [6] = test: Cytotoxicity against human HeLa cells after overnight incubation by MTT assay; assay type: functional, cell-based; procedure, shortened: as §4
NCI-H292 = test: Cytotoxicity against human NCI-H292 cells after overnight incubation by MTT assay; assay type: functional, cell-based; procedure, shortened: as §4
HeLa [7] = test: Cell cycle arrest in human HeLa cells assessed as accumulation at G1 phase at 5 to 50 uM after 72 hrs by propidium iodide staining-based FACS analysis; assay type: functional; procedure, shortened: as §1
HeLa [8] = test: Cell cycle arrest in human HeLa cells assessed as accumulation at sub-G0/G1 phase at 5 to 50 uM after 72 hrs by propidium iodide staining-based FACS analysis; assay type: functional; procedure, shortened: as §1
HeLa [9] = test: Induction of mitochondrial membrane depolarization in human HeLa cells at 1 uM after overnight incubation by FACS analysis; assay type: functional, cell-based; procedure, shortened: as §2
HeLa [10] = test: Induction of mitochondrial membrane depolarization in human HeLa cells at 3 to 4 uM after overnight incubation by FACS analysis; assay type: functional, cell-based; procedure, shortened: as §2
IGROV-1 = test: Cytotoxicity against human IGROV1 cells assessed as growth at 10 uM after 48 hrs by sulforhodamine B assay; assay type: functional; settings: IGROV-1, 48 h, read-out: Activity; procedure, shortened: as §3
HeLa [11] = test: Induction of mitochondrial membrane depolarization in human HeLa cells at 3 to 8 uM after overnight incubation by FACS analysis; assay type: functional, cell-based; procedure, shortened: as §2
HeLa [12] = test: Induction of mitochondrial membrane depolarization in human HeLa cells at < 10 uM after overnight incubation by FACS analysis; assay type: functional, cell-based; procedure, shortened: as §2

SMILES | growth at 10 µM (T47D) [%] | growth at 10 µM (PC-3) [%] | growth at 10 µM (UO-31) [%] | growth at 10 µM (SK-MEL-2) [%] | growth at 10 µM (SNB-75) [%] | growth at 10 µM (SW-620) [%] | growth at 10 µM (COLO 205) [%] | growth at 10 µM (NCI-H522) [%] | growth at 10 µM (HOP-92) [%] | growth at 10 µM (MOLT-4) [%] | IC50 [4] [µM] | growth at 10 µM (CCRF-CEM) [%] | IC50 [5] [µM] | IC50 (MCF7) [µM] | IC50 (Caco-2) [µM] | IC50 (HeLa [6]) [µM] | IC50 (NCI-H292) [µM] | other results
Cc1cc(=O)n2nnc3cc(Cl)c(Cl)cc3n12 | 76 | 94 | 81 | 102 | 96 | 23 | -64 | 54 | 101 | 59 | 25.7 | 23 | 13.5 | 13.9 | 25.7 | 14.8 | 28.2 | Activity (HeLa [1]): 19.4%; Activity (HeLa [2]): 25.4%; EC50 (HeLa [3]): 3 µM
Cc1cc(=O)n2nnc3cc(C(F)(F)F)ccc3n12 | 115 | 101 | 84 | 99 | 116 | 118 | 108 | 97 | 94 | 91 | 15.1 | 103 | 30.9 | > 100 | > 100 | > 100 | > 100 | Activity (HeLa [7]): -12%; Activity (HeLa [8]): 7.2%; Activity (HeLa [9]): Active
Cc1cc2nnn3c(=O)cc(C)n3c2cc1C | 97 | 100 | 84 | 96 | 89 | 94 | 66 | 97 | 93 | 82 | 95.5 | 19 | 38.9 | 46.7 | 46.8 | 13.2 | 23.4 | Activity (HeLa [1]): 10%; Activity (HeLa [2]): 18%; Activity (HeLa [10]): Active; growth at 10 µM (IGROV-1): 91%
Cc1cc(=O)n2nnc3ccc(Cl)cc3n12 | – | – | – | – | – | – | – | – | – | – | 48.9 | – | 27.5 | 29.5 | 34.6 | 15.8 | 25.1 | –
Cc1ccc2c(c1)nnn1c(=O)cc(C)n21 | – | – | – | – | – | – | – | – | – | – | 93.3 | – | 36.3 | 42.6 | 50.2 | 15.4 | 25.1 | Activity (HeLa [11]): Active
Cc1cc(=O)n2nnc3cc(C#N)ccc3n12 | 91 | 101 | 105 | 99 | 96 | 110 | 104 | 97 | 103 | 95 | 28.2 | 100 | 46.7 | 35.9 | 37.1 | 27 | 43.6 | Activity (HeLa [12]): Active
Cc1cc(=O)n2nnc3cc(Cl)ccc3n12 | – | – | – | – | – | – | – | – | – | – | 31.6 | – | 17.7 | 20.5 | 24 | 14.8 | 23.4 | EC50 (HeLa [3]): 5 µM
